Measurements published in paper PMC4030725 (Molecular pharmaceutics, 2013).
Where two headings read alike, the source gives them in different places.

Assays:
UGT1A9 = conditions: cited from earlier work
HeLa-UGT1A9 cells [1] = format: in vitro ADME, human; conditions: end of experiment
How it was run: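 After the efflux incubation, cells were washed twice with ice-cold HBSS, collected in HBSS and sonicated for 30 min at 4°C. Lysates were centrifuged at 15,500 rpm for 20 min. Supernatant was mixed with acetonitrile/acetic acid stop solution and glucuronides were quantified by UPLC-DAD. Protein was measured by assay kit against a BSA standard, and concentration was calculated assuming a cell volume of 4 μl/mg protein. n=3.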

BCRP = molecular target: T1, BCRP (Homo sapiens, UniProt Q9UNQ0); assay: BCRP-mediated efflux of flavone glucuronides from HeLa-UGT1A9 cells; format: in vitro ADME; conditions: for Log(CLint) / Vmax: BCRP-mediated glucuronide efflux, HeLa-UGT1A9 cells; for Km: efflux kinetic parameter Km, HeLa-UGT1A9 cells (Table 2, unit inferred)
T1 sequence (Q9UNQ0 1-655): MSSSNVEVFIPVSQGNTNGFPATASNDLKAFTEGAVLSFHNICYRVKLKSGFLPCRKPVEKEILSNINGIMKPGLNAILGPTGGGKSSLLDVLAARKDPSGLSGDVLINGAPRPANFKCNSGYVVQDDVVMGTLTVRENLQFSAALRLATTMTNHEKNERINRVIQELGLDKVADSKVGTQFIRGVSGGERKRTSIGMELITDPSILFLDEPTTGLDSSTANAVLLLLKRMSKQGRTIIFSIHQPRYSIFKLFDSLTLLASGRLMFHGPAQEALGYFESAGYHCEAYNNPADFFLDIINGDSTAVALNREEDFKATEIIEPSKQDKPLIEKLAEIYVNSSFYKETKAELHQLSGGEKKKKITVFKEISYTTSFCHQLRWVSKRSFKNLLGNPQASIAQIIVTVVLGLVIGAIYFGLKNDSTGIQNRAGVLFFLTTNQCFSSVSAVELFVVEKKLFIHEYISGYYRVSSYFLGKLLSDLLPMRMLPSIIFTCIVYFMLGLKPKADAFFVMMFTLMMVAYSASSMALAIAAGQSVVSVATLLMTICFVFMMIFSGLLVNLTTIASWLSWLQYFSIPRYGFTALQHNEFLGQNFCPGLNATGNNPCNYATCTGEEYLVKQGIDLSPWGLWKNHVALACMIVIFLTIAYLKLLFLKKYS
How it was run: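 HeLa cells stably expressing UGT1A9 were used 3 days post-seeding and washed twice with 37°C HBSS (pH 7.4). They were loaded at 37°C with a mono- or dihydroxyflavone aglycone in HBSS, diluted from a 100X DMSO/methanol (1:4) stock. Medium was sampled within the linear time range, quenched with acetonitrile/acetic acid and analysed by UPLC-DAD. Rates (pmol/min/mg protein) were fitted against intracellular glucuronide concentration; CLint = Vmax/Km. n=3.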

HeLa-UGT1A9 cells [2] = assay: Fraction metabolized; format: in vitro ADME, human; conditions: six DHFs compared at five loading concentrations (Fig. 8A)
[3] = molecular target: T2, Human BCRP (Arg482) membrane vesicles (Homo sapiens, UniProt Q9UNQ0); assay: Vesicular transport of HF glucuronides in BCRP-overexpressing membrane vesicles; format: in vitro ADME; conditions: for difference in Km between membrane vesicles and HeLa-UGT1A9 cells: BCRP vesicles vs HeLa-UGT1A9 cells; for Km: efflux kinetic parameter Km, BCRP membrane vesicles (Table 2, unit inferred)
T2 sequence (Q9UNQ0 1-655): T1 sequence (Q9UNQ0 1-655)
How it was run: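 Inside-out human BCRP (Arg482) membrane vesicles were incubated with glucuronide substrate and 5 mM ATP, or AMP as control, in 10 mM MgCl₂/10 mM Tris-HCl (pH 7.4). The reaction was stopped with cold buffer, followed by rapid filtration through glass-fibre filters and ice-cold washes. Filters were extracted in 50% methanol with sonication, centrifuged and analysed by UPLC. ATP-dependent transport was taken as ATP minus AMP values.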

[4] = UGT1A9-mediated glucuronidation of the aglycone, ref Wu and Hu [37]
[5] = loading aglycone concentration 0.3125 μM
[6] = loading aglycone concentration 0.625 μM
[7] = loading aglycone concentration 1.25 μM
[8] = loading aglycone concentration 2.5 μM
[9] = loading aglycone concentration 5 μM
[10] = loading aglycone concentration 10 μM
[11] = loading aglycone concentration 15 μM
[12] = loading aglycone concentration 20 μM

## O=c1cc(-c2ccccc2O)oc2ccccc12 [2′HF, 2′-Hydroxyflavone]
UGT1A9; [4]
  Km: 0.4 µM
  Log(CLint)′: 2.27
  Vmax′: 74.4 pmol/mg/min

## O=c1c(O)c(-c2ccccc2O)oc2ccccc12 [3,2′DHF, 3,2′-Dihydroxyflavone]
UGT1A9; [4]
  Km: 0.67 µM
  Log(CLint)′: 1.89
  Vmax′: 52 pmol/mg/min

## O=c1c(O)c(-c2cccc(O)c2)oc2ccccc12 [3,3′ DHF, 3,3′-Dihydroxyflavone]
UGT1A9; [4]
  Km: 0.11 µM
  Log(CLint)′: 4.44
  Vmax′: 3100 pmol/mg/min

## O=c1c(O)c(-c2ccc(O)cc2)oc2ccccc12 [3,4′DHF, 3,4′-Dihydroxyflavone]
UGT1A9; [4]
  Km: 0.13 µM
  Vmax′: 1800 pmol/mg/min

## O=C(O)[C@H]1O[C@@H](Oc2c(-c3ccc(O)cc3)oc3ccccc3c2=O)[C@H](O)[C@@H](O)[C@@H]1O [3,4′DHF-3-O-G]
HeLa-UGT1A9 cells [1]; [5]
  Intracellular Con. of DHFs-3-O-G: 2.67 ± 0.09 µM
HeLa-UGT1A9 cells [1]; [6]
  Intracellular Con. of DHFs-3-O-G: 14.27 ± 2.00 µM
HeLa-UGT1A9 cells [1]; [7]
  Intracellular Con. of HFs-G or DHFs-3-O-G: 71.15 ± 6.11 µM
HeLa-UGT1A9 cells [1]; [8]
  Intracellular Con. of HFs-G or DHFs-3-O-G: 241.60 ± 26.10 µM
HeLa-UGT1A9 cells [1]; [9]
  Intracellular Con. of HFs-G or DHFs-3-O-G: 645.32 ± 5.81 µM
HeLa-UGT1A9 cells [1]; [10]
  Intracellular Con. of HFs-G or DHFs-3-O-G: 715.62 ± 31.7 µM
BCRP
  Log(CLint): 0.38
  Vmax: 86.0 ± 5.4 pmol/mg/min

## O=c1c(O)c(-c2ccccc2)oc2cccc(O)c12 [3,5 DHF, 3,5-Dihydroxyflavone]
UGT1A9; [4]
  Km: 0.25 µM
  Log(CLint)′: 3.88
  Vmax′: 1900 pmol/mg/min
HeLa-UGT1A9 cells [2]
  fmet: least sensitive to the rising concentration

## O=C(O)[C@H]1O[C@@H](Oc2c(-c3ccccc3)oc3cccc(O)c3c2=O)[C@H](O)[C@@H](O)[C@@H]1O [3,5DHF-3-O-G]
HeLa-UGT1A9 cells [1]; [5]
  Intracellular Con. of DHFs-3-O-G: 2.28 ± 0.68 µM
HeLa-UGT1A9 cells [1]; [6]
  Intracellular Con. of DHFs-3-O-G: 4.82 ± 0.02 µM
HeLa-UGT1A9 cells [1]; [7]
  Intracellular Con. of HFs-G or DHFs-3-O-G: 14.70 ± 2.60 µM
HeLa-UGT1A9 cells [1]; [8]
  Intracellular Con. of HFs-G or DHFs-3-O-G: 53.48 ± 3.45 µM
HeLa-UGT1A9 cells [1]; [9]
  Intracellular Con. of HFs-G or DHFs-3-O-G: 242.98 ± 9.46 µM
HeLa-UGT1A9 cells [1]; [10]
  Intracellular Con. of HFs-G or DHFs-3-O-G: 416.65 ± 12.34 µM
BCRP
  Log(CLint): 0.72
  Vmax: 67.3 ± 6.2 pmol/mg/min

## O=c1c(O)c(-c2ccccc2)oc2ccc(O)cc12 [3,6DHF, 3,6-Dihydroxyflavone]
UGT1A9; [4]
  Km: 0.62 µM
  Log(CLint)′: 4.34
  Vmax′: 13000 pmol/mg/min
HeLa-UGT1A9 cells [2]
  fmet: highest fmet value at all tested concentration

## O=c1c(O)c(-c2ccccc2)oc2cc(O)ccc12 [3,7DHF(3-OH), 3,7-Dihydroxyflavone]
UGT1A9; [4]
  Km: 0.22 µM
  Log(CLint)′: 4.32
  Vmax′: 4600 pmol/mg/min

## O=c1c(O)c(-c2ccccc2)oc2ccccc12 [3HF, 3-Hydroxyflavone]
UGT1A9; [4]
  Km: 0.3 µM
  Log(CLint)′: 3.84
  Vmax′: 2100 pmol/mg/min

## O=C(O)[C@H]1O[C@@H](Oc2c(-c3ccccc3)oc3ccccc3c2=O)[C@H](O)[C@@H](O)[C@@H]1O [3HF-G]
HeLa-UGT1A9 cells [1]; [7]
  Intracellular Con. of HFs-G or DHFs-3-O-G: 7.14 ± 3.02 µM
HeLa-UGT1A9 cells [1]; [8]
  Intracellular Con. of HFs-G or DHFs-3-O-G: 38.56 ± 8.36 µM
HeLa-UGT1A9 cells [1]; [9]
  Intracellular Con. of HFs-G or DHFs-3-O-G: 206.98 ± 12.39 µM
HeLa-UGT1A9 cells [1]; [10]
  Intracellular Con. of HFs-G or DHFs-3-O-G: 335.57 ± 41.55 µM
HeLa-UGT1A9 cells [1]; [11]
  Intracellular Con. of HFs-G: 356.82 ± 94.04 µM
HeLa-UGT1A9 cells [1]; [12]
  Intracellular Con. of HFs-G: 280.60 ± 28.78 µM
[3]
  difference in Km between membrane vesicles and HeLa-UGT1A9 cells: approximately 3 fold
  Km: 29 µM
BCRP
  Log(CLint): 1.23
  Vmax: 165.6 ± 10.1 pmol/mg/min
  Km: 9.7 µM

## O=c1cc(-c2cccc(O)c2)oc2ccccc12 [3′HF, 3′-Hydroxyflavone]
UGT1A9; [4]
  Km: 2.02 µM
  Log(CLint)′: 2.66
  Vmax′: 926 pmol/mg/min

## O=c1cc(-c2ccc(O)cc2)oc2ccccc12 [4′HF, 4′-Hydroxyflavone]
UGT1A9; [4]
  Km: 1.46 µM
  Log(CLint)′: 1.83
  Vmax′: 98.7 pmol/mg/min

## O=c1cc(-c2ccccc2)oc2cccc(O)c12 [5HF, 5-Hydroxyflavone]
UGT1A9; [4]
  Vmax′: 118 pmol/mg/min
UGT1A9
  CLint′(Vmax′/ Km′): 123 µL/min/mg
  Km: 0.96 µM
  Log(CLint)′: 2.09

## O=C(O)[C@H]1O[C@@H](Oc2cccc3oc(-c4ccccc4)cc(=O)c23)[C@H](O)[C@@H](O)[C@@H]1O [5HF-G]
HeLa-UGT1A9 cells [1]; [7]
  Intracellular Con. of HFs-G or DHFs-3-O-G: 31.03 ± 0.44 µM
HeLa-UGT1A9 cells [1]; [8]
  Intracellular Con. of HFs-G or DHFs-3-O-G: 47.98 ± 3.91 µM
HeLa-UGT1A9 cells [1]; [9]
  Intracellular Con. of HFs-G or DHFs-3-O-G: 72.86 ± 2.26 µM
HeLa-UGT1A9 cells [1]; [10]
  Intracellular Con. of HFs-G or DHFs-3-O-G: 94.74 ± 11.70 µM
HeLa-UGT1A9 cells [1]; [11]
  Intracellular Con. of HFs-G: 18.32 ± 6.47 µM
HeLa-UGT1A9 cells [1]; [12]
  Intracellular Con. of HFs-G: 235.51 ± 14.96 µM
[3]
  difference in Km between membrane vesicles and HeLa-UGT1A9 cells: > 10 fold
  Km: 2.9 µM
BCRP
  Log(CLint): 0.77
  Vmax: 283.4 ± 20.0 pmol/mg/min
  Km: 48.5 µM

## O=c1cc(-c2ccccc2)oc2ccc(O)cc12 [6HF, 6-Hydroxyflavone]
UGT1A9; [4]
  Km: 2.27 µM
  Log(CLint)′: 1.53
  Vmax′: 76.1 pmol/mg/min

## O=c1cc(-c2ccccc2)oc2cc(O)ccc12 [7HF, 7-Hydroxyflavone]
UGT1A9; [4]
  Km: 3.59 µM
  Log(CLint)′: 3.13
  Vmax′: 4895 pmol/mg/min
